Measurements as given in ChEMBL document CHEMBL1156905, “N-heterocyclic derived M1 positive allosteric modulators” (Bioorg Med Chem Lett, 2010).
One block for each compound: values may come before it. Activity calls are given as the source filed them. The calls are words filed in the database; no cut-off is given here.

Columns and labels:
[1] = target: T1, Muscarinic acetylcholine receptor M1 (Homo sapiens) (UniProt P11229); test: Allosteric modulator activity at human muscarinic M1 receptor expressed in CHO cells assessed as potentiation of acetylcholine-induced calcium mobilization by FLIPR assay; assay type: functional, cell-based
T1 sequence (whole entry): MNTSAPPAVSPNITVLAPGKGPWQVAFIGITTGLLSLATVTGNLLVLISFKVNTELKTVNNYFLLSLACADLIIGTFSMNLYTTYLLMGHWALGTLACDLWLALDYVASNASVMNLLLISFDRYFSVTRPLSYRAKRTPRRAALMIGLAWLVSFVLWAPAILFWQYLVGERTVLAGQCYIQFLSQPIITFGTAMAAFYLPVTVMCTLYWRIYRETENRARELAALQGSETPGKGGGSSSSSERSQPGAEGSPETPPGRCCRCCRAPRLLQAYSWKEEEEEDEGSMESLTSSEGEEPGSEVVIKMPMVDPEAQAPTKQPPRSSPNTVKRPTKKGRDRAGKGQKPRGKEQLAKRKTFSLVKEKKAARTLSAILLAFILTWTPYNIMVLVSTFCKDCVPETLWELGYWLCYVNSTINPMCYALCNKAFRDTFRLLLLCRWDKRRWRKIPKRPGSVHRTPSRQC

Homo sapiens [2] = species: Homo sapiens; test: Protein binding in human plasma; details: read-out: PPB (converted)
Plasma = test: Fraction unbound in human plasma; assay type: ADME, cell-free
Method in brief: (§1)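 Binding in rat and human serum/plasma measured by equilibrium dialysis.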

[3] = Fraction unbound in rat plasma; assay type: ADME, cell-free; method in brief: as §1
[4] = Protein binding in rat plasma; assay type: ADME, cell-free; details: read-out: PPB (converted); method in brief: as §1
Homo sapiens [5] = species: Homo sapiens; test: Protein binding in human plasma; details: read-out: PPB (converted); remark: listed apart in the source
[6] = Ratio of drug level in rat cerebrospinal fluid to unbound fraction in rat plasma; assay type: ADME, CSF/Plasma; details: in vivo
[7] = Ratio of drug level in brain to plasma in Sprague-Dawley rat at 10 mg/kg, po; assay type: ADME, organism-based; design: dose 10 mg/kg, route oral
Method in brief: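 Sprague–Dawley rats dosed orally at 10 mg/kg in 0.5% methocel; brain to plasma level ratio; interanimal variability under 20%.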

Homo sapiens [8] = species: Homo sapiens; test: Fraction unbound in human plasma
[9] = target: T1, Muscarinic acetylcholine receptor M1 (Homo sapiens); test: Agonist activity at human muscarinic M1 receptor expressed in CHO cells assessed as potentiation of acetylcholine-induced calcium mobilization at >= 10 uM by FLIPR assay; assay type: functional, cell-based
Mus musculus = test: Reversal of cognitive deficits in contextual fear conditioning in mouse at 10 mg/kg, ip after 24 hrs in presence of Scopolamine; assay type: functional, organism-based; design: dose 10 mg/kg
Method in brief: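 Mouse contextual fear conditioning (episodic memory model); mice given scopolamine before exposure to novel environment; test agent 10 mg/kg ip; reversal compared with scopolamine-alone group; plasma levels sampled.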

[10] = target: T1, Muscarinic acetylcholine receptor M1 (Homo sapiens); test: Allosteric modulator activity at human muscarinic M1 receptor expressed in CHO cells assessed as potentiation of acetylcholine-induced calcium mobilization at 1 uM by FLIPR assay; assay type: functional, cell-based
Method in brief: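 CHO cells expressing human M1; acetylcholine dose response run with fixed 1 µM potentiator (also 0.01–100 µM series), calcium mobilization by FLIPR; fold left-shift of acetylcholine curve recorded.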

[11] = Plasma concentration in ip dosed mouse after 24 hrs

Activity [1]: 228 nM
Compound: O=C(O)c1cn(Cc2ccc(-n3nnc4ccccc43)cc2)c2cccc(F)c2c1=O

Activity [1]: 96 nM
Compound: O=C(O)c1cn(Cc2ccc(-n3cccn3)cc2)c2c(F)cccc2c1=O

Activity [1]: 39 nM
Compound: O=C(O)c1cn(Cc2ccc(-n3cnc(-c4ccccc4)c3)cc2)c2cccc(F)c2c1=O

Activity [1]: 110 nM | fraction unbound (Homo sapiens [2]): 0.162
Compound: O=C(O)c1cn(Cc2ccc(-n3ccnc3)cc2)c2cccc(F)c2c1=O

Activity [1]: 160 nM | fraction unbound (Homo sapiens [2]): 0.031
Compound: O=C(O)c1cn(Cc2ccc(-n3ccc4cnccc43)cc2)c2cccc(F)c2c1=O

Activity [1]: 96 nM | fraction unbound (Homo sapiens [2]): 0.084 | Fu (Plasma): 9% | fraction unbound [3]: 0.039
Compound: O=C(O)c1cn(Cc2ccc(-n3cnc4ccccc43)cc2)c2cccc(F)c2c1=O

Activity [1]: 150 nM
Compound: O=C(O)c1cn(Cc2ccc(-n3ccc4ncccc43)cc2)c2cccc(F)c2c1=O

Activity [1]: 660 nM
Compound: COc1ccc(Cn2cc(C(=O)O)c(=O)c3ccccc32)cc1

Activity [1]: 36 nM | fraction unbound [4]: 0.057 | fraction unbound (Homo sapiens [5]): 0.057
Compound: Cc1ccn(-c2ccc(Cn3cc(C(=O)O)c(=O)c4c(F)cccc43)cc2)n1

Activity [1]: 620 nM
Compound: Cc1nn(-c2ccc(Cn3cc(C(=O)O)c(=O)c4c(F)cccc43)cc2)c2ccccc12

Activity [1]: 24000 nM
Compound: O=C(O)c1cn(Cc2ccc(-n3cccn3)nn2)c2c(F)cccc2c1=O

Activity [1]: 864 nM
Compound: O=C(O)c1cn(Cc2ccc(-n3cccn3)nc2)c2c(F)cccc2c1=O

Activity [1]: 181 nM | fraction unbound [4]: 0.003 | fraction unbound (Homo sapiens [5]): 0.003
Compound: O=C(O)c1cn(Cc2ccc(-n3cccc3)cc2)c2cccc(F)c2c1=O

Activity [1]: 1400 nM
Compound: O=C(O)c1cn(Cc2ccc(-n3cccn3)cn2)c2c(F)cccc2c1=O

Activity [1]: 500 nM | fraction unbound [4]: 0.116 | fraction unbound (Homo sapiens [5]): 0.224
Compound: O=C(O)c1cn(Cc2ccc(N3CCOC3=O)cc2)c2cccc(F)c2c1=O

Ratio [6]: 0.05 | Activity [1]: 94 nM | fraction unbound [4]: 0.116 | Kp [7]: 0.04 | fraction unbound [3]: 0.1 | fraction unbound (Homo sapiens [5]): 0.116 | fraction unbound (Homo sapiens [8]): 0.1
Compound: O=C(O)c1cn(Cc2ccc(-n3cccn3)cc2)c2cccc(F)c2c1=O

Activity [1]: 250 nM
Compound: O=C(O)c1cn(Cc2ccc(-n3ccc4ccccc43)cc2)c2cccc(F)c2c1=O

Activity [1]: 2500 nM
Compound: O=C(O)c1cn(Cc2ccc(N3CCCC3=O)cc2)c2cccc(F)c2c1=O

Activity [1]: 290 nM
Compound: O=C(O)c1cn(Cc2ccc(-n3ccc(C(F)(F)F)n3)cc2)c2cccc(F)c2c1=O

Activity [1]: 2900 nM
Compound: Cc1ccnn1-c1ccc(Cn2cc(C(=O)O)c(=O)c3c(F)cccc32)cc1

Activity [1]: 920 nM
Compound: Cc1nccn1-c1ccc(Cn2cc(C(=O)O)c(=O)c3c(F)cccc32)cc1

Activity [1]: 140 nM | fraction unbound (Homo sapiens [2]): 0.111
Compound: Cc1cn(-c2ccc(Cn3cc(C(=O)O)c(=O)c4c(F)cccc43)cc2)cn1

Activity [1]: 90 nM
Compound: O=C(O)c1cn(Cc2ccc(-n3ccc4cccnc43)cc2)c2cccc(F)c2c1=O

Ratio [6]: 0.1 | Activity [1]: 171 nM | fraction unbound (Homo sapiens [2]): 0.043 | Activity [9]: Active | Kp [7]: 0.03 | fold change (FC) [10]: 46 | concentration at 24 h [11]: 9 µM
Compound: O=C(O)c1cn(Cc2ccc(-n3cccn3)cc2)c2c(F)ccc(F)c2c1=O
Activity (Mus musculus): Active
